Test results reported in ChEMBL document CHEMBL1149884, “Investigating biological activity spectrum for novel quinoline analogues 2: hydroxyquinolinecarboxamides with photosynthesis-inhibiting activity” (Bioorg Med Chem, 2008).
The source made the active and inactive calls. The calls are words filed in the database; no cut-off is given here.

Key:
[1] = Lipophilicity, log K of the compound; assay type: physicochemical
Summary of the method: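 Isocratic RP-HPLC on end-capped C18 column, methanol as organic modifier. Retention times taken in minutes. Capacity factor K derived from them, and log K used as a lipophilicity index.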

[2] = test system: Spinacia oleracea; assay: Herbicidal activity in Spinacia oleracea assessed as inhibition of photosynthetic electron transport by decrease in oxygen evolution; assay type: functional
Summary of the method: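 Spinach chloroplast PET measured as oxygen evolution in phosphate buffer (0.02 mol/L, pH 7.2) with sucrose 0.4 mol/L, MgCl₂ 0.005 mol/L, NaCl 0.015 mol/L. Chl 30 mg/L, halogen lamp irradiation (~100 W/m², 10 cm, water filter), 22 °C. IC50 = molar concentration giving 50% decrease in oxygen evolution vs untreated control.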

[3] = test system: Chlorella vulgaris; assay: Herbicidal activity against Chlorella vulgaris Beij assessed as decrease in chlorophyll content after 7 days; assay type: functional, organism-based; settings: for IC50: 168 h
Summary of the method: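 C. vulgaris grown statically at room temperature (16 h light/8 h dark, 80 µmol/m² s PAR, pH 7.2), starting Chl 0.01 mg/L. Exposed 7 days to 100, 75, 50, 25, 8.3, 4.2, 0.83 µmol/L (DMSO ≤0.25%, matched DMSO controls). Chl read spectrophotometrically after methanol extraction. IC50 = 50% Chl decrease vs control, else mean % of control over 100–0.83 µmol/L ± SD.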

SMILES	log K [1]	Activity [2]	IC50 [3] [µM]	IC50 [2] [µM]	Activity [3]	log K ([1]; octanol/water)
COc1ccc(CNC(=O)c2ccc3ccc(C)nc3c2O)cc1	0.2843	inactive	4.8			
Cc1ccc2ccc(C(=O)NCc3ccc(F)cc3)c(O)c2n1	0.3389	inactive	158			
Cc1ccc2c([N+](=O)[O-])cc(C(=O)NCc3ccccc3)c(O)c2n1	0.4021			32	inactive	
Cc1ccc2ccc(C(=O)NNC(=O)c3ccccc3O)c(O)c2n1		inactive			inactive	0.6361
Cc1ccc(CNC(=O)c2ccc3ccc(C)nc3c2O)cc1	0.3793	inactive	7.2			
Cc1ccc2ccc(C(=O)NCCNC(=O)c3ccc4ccc(C)nc4c3O)c(O)c2n1	0.1109	inactive	93.7			
Cc1ccc2c([N+](=O)[O-])cc(C(=O)NC(C)c3ccc(F)cc3)c(O)c2n1 (stereo unspecified)	0.4283		43.6	8.7		
Cc1ccc2c(O)c(C(=O)NCCCNC(=O)c3ccc4nc(C)ccc4c3O)ccc2n1	0.1203		19.5	819		
Cc1ccc2c(O)c(C(=O)NC(=O)NC(=O)c3ccc4nc(C)ccc4c3O)ccc2n1	0.612		5.5	833		
Cc1ccc2ccc(C(=O)NCCCCc3ccccc3)c(O)c2n1	0.5075	inactive	8.5			
Cc1ccc(CNC(=O)c2cc([N+](=O)[O-])c3ccc(C)nc3c2O)cc1	0.4304			107	inactive	
Cc1ccc2ccc(C(=O)NCCCNC(=O)c3ccc4ccc(C)nc4c3O)c(O)c2n1	0.1168	inactive	149			
Cc1ccc2c(O)c(C(=O)Nc3ccc(Cl)cc3)ccc2n1	0.3812		23.8	265		
Cc1ccc2c(O)c(C(=O)NC(C)c3ccc(F)cc3)ccc2n1 (stereo unspecified)	0.3663			426		
Cc1ccc2ccc(C(=O)NC(C)c3ccc(F)cc3)c(O)c2n1 (stereo unspecified)	0.372	inactive	83.3			
Cc1ccc2ccc(C(=O)NCCO)c(O)c2n1	0.2629	inactive			inactive	
Cc1ccc2c(O)c(C(=O)NCCc3ccc(O)cc3)ccc2n1	0.3775			16		
Cc1ccc2c([N+](=O)[O-])cc(C(=O)NCc3ccc(F)cc3)c(O)c2n1	0.4136			95	inactive	
Cc1ccc2ccc(C(=O)NCc3ccccc3)c(O)c2n1	0.2812	inactive	17.2			
COc1ccc(CNC(=O)c2cc([N+](=O)[O-])c3ccc(C)nc3c2O)cc1	0.4087			137	inactive	
CN(C)C(=O)Nc1ccc(Cl)c(Cl)c1 [DCMU]				1.9		
Cc1ccc(CNC(=O)c2ccc3nc(C)ccc3c2O)cc1	0.38			468		
Cc1ccc2ccc(C(=O)NCCc3ccccc3)c(O)c2n1	0.2404	inactive				
Cc1ccc2c(O)c(C(=O)Nc3ccc4c(O)c(C(=O)O)cc([N+](=O)[O-])c4n3)ccc2n1	0.4072			114		
Cc1ccc2ccc(C(=O)NCCc3ccc(F)cc3)c(O)c2n1	0.3342	inactive	15.9			
Cc1ccc2c(O)c(C(=O)NCCCCc3ccccc3)ccc2n1	0.4173		10.9	7.2		
